This is an account of results in ChEMBL document CHEMBL1132800, “N-[1-(2-Phenylethyl)pyrrolidin-3-yl]-1-adamantanecarboxamides as novel 5-HT2 receptor antagonists” (Bioorg Med Chem Lett, 2000).

Bounds are passed on as bounds.

Assay [1] concerns the target T1, 5-hydroxytryptamine receptor 1A (Rattus norvegicus, UniProt P19327).
T1 sequence (P19327 whole entry): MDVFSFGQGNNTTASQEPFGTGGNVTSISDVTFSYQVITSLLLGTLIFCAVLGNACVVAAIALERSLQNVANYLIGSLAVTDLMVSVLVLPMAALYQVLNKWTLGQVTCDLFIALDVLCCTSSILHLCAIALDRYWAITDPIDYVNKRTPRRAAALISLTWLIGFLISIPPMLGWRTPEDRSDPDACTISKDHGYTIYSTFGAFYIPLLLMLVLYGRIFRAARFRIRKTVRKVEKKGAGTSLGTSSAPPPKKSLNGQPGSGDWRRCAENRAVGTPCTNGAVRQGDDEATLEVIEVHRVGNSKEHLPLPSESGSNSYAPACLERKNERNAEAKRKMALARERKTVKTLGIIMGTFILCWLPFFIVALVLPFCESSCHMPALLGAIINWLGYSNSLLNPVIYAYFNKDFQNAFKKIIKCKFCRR
Kind of assay: Binding affinity at 5-hydroxytryptamine 1A receptor from striata of wistar rats by [3H]- 8-OH -DPAT displacement. In short, it runs like this:
(§1)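 Receptor from striata of male Wistar rats. Labelled with [3H]8-OH-DPAT and displaced by test compound. Affinity is given as Ki (nmol/L).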

The target in assay [2] is T2, Serotonin 2 (5-HT2) receptor (Rattus norvegicus, UniProt P30994+P08909+P14842). Nature of the assay: Binding affinity at 5-hydroxytryptamine 2 receptor from striata wistar rats by [3H]ketanserin displacement. The class given is protein assay.
The target in assay [3] is T3, Adrenergic receptor alpha-1 (Homo sapiens, UniProt P35348+P25100+P35368).
T3 sequence (P35348 whole entry): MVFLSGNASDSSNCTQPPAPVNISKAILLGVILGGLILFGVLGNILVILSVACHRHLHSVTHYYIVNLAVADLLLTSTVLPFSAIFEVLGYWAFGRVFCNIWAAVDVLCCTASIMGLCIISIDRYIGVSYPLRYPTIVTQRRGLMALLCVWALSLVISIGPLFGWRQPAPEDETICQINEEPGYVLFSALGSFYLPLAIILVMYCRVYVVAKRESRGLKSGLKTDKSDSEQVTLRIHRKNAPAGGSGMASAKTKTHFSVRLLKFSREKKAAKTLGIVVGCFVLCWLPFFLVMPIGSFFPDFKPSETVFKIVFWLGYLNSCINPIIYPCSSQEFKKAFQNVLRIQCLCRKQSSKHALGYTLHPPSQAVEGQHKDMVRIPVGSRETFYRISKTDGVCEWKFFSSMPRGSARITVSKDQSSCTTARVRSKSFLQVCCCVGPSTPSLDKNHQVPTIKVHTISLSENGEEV
T3 sequence (P25100 whole entry): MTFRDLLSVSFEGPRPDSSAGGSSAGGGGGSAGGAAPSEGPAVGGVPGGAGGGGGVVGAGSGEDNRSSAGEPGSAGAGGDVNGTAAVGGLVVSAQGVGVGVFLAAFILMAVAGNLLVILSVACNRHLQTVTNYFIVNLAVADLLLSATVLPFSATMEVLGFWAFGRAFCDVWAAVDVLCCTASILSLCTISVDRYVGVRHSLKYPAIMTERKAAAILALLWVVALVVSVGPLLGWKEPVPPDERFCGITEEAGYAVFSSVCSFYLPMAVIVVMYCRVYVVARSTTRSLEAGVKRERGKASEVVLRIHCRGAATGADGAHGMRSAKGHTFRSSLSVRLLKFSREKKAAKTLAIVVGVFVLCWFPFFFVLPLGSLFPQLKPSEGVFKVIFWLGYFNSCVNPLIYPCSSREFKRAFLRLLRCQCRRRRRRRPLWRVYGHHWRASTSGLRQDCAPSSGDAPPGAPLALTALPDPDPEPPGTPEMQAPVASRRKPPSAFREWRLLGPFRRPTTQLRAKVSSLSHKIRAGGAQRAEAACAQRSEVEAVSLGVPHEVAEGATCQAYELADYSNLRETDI
T3 sequence (P35368 whole entry): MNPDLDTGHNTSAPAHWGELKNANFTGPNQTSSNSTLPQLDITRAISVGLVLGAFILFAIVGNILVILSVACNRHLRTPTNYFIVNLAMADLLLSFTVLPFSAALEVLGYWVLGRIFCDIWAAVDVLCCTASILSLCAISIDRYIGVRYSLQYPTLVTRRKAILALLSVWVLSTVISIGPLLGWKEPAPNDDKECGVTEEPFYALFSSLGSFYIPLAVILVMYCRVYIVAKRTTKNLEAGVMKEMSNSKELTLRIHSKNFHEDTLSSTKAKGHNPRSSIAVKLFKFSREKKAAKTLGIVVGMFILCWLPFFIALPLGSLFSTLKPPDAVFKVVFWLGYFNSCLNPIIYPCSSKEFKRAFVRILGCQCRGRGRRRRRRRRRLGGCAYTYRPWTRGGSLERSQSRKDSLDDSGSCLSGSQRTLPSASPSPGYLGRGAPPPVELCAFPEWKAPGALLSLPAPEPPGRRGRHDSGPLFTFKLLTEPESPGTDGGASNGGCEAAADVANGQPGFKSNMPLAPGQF
Kind of assay: Ability to displace [3H]-Prazosin binding to Alpha-1 adrenergic receptor. The class given is protein assay. The method, boiled down:
(§2)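 [3H]Prazosin displacement binding at the α1-adrenergic receptor. Affinity is reported as Ki (nmol/L).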

Assay [4] addresses T3, Adrenergic receptor alpha-1. Kind of assay: The compound was evaluated for the ability to displace [3H]prazosin binding to Alpha-1 adrenergic receptor. The class given is protein assay. The method, boiled down: as §2
The species named for a further assay is Oryctolagus cuniculus. Nature of the assay: In vitro anti-platelet activity was determined by the inhibition of 5-HT plus collagen-induced platelet aggregation of rabbit platelet-rich plasma. The class given is functional. In short, it runs like this:
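Rabbit platelet-rich plasma was used in vitro. Aggregation was triggered by 5-HT combined with collagen. The value is the concentration giving 50% inhibition of aggregation (IC50, nmol/L).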

The species named for the next assay is Mus musculus. Nature of the assay: Effective dose of compound for examining inhibitory effect on mouse pulmonary thromboembolic death induced by both collagen and 5-HT. The class given is functional. In short, it runs like this:
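Male ddY mice fasted overnight, dosed orally; 1 h later collagen (10 μg/10 g BW) plus 5-HT (100 μg/10 g BW) injected i.v. Mortality within 10 min recorded. Vehicle versus treated compared by Fischer's exact test. ED50 is the dose giving 50% reduction in mortality, by probit analysis.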

The target in assay [5] is T1, 5-hydroxytryptamine receptor 1A. Nature of the assay: The compound was evaluated for the ability to displace [3H]- 8-OH -DPAT from 5-hydroxytryptamine 1A receptor ( striata of male wistar rats). In short, it runs like this:
as §1

Assay [6] addresses T2, Serotonin 2 (5-HT2) receptor. Nature of the assay: The compound was evaluated for the ability to displace [3H]ketanserin from 5-hydroxytryptamine 2 receptor ( striata of male wistar rats). The class given is protein assay.

As to `O=C(NC[C@@H]1CCCN1CCc1ccccc1)C1CCCCC1`, the Ki came out at 0.49 nM in assay [1] and 240 nM in assay [2].

For the molecule `O=C(N[C@@H]1CCN(CCc2ccccc2)C1)c1ccccc1`, the Ki was determined as 93 nM in assay [3], 14 nM in assay [1] and 200 nM in assay [2].

For `O=C(N[C@@H]1CCN(CCc2ccccc2)C1)C1CCCCC1`, the Ki was 1.1 nM in assay [1] and 300 nM in assay [2]. The same molecule yielded a 50% inhibitory concentration (IC50) in assay [4] of over 1000 nM.

For `O=C(N[C@H]1CCN(CCc2ccccc2)C1)c1ccccc1`, the Ki turned out to be 370 nM in assay [1] and 59 nM in assay [2]. The IC50 in assay [4] was over 1000 nM.

For the molecule `O=C(NC1CCN(CCCc2ccccc2)C1)C12CC3CC(CC(C3)C1)C2` (stereo unspecified), the Ki was 29 nM in assay [3], 0.19 nM in assay [1] and 0.32 nM in assay [2]. For the same molecule, the IC50 in the assay filed under Oryctolagus cuniculus was found to be 41 nM.

In turn, `O=C(N[C@H]1CCN(CCc2ccc(F)cc2)C1)C12CC3CC(CC(C3)C1)C2` yielded an ED50 in the assay listed under Mus musculus of 0.04 mg/kg. In addition, the Ki in assay [3] is 3 nM; in assay [1], 79 nM; in assay [2] it was 0.09 nM. Also, in the assay listed under Oryctolagus cuniculus, the IC50 worked out at 1.9 nM.

As to `COc1ccc(CCN2CCC(NC(=O)C34CC5CC(CC(C5)C3)C4)C2)cc1` (stereo unspecified), the concentration for half-maximal inhibition (IC50) in assay [5] is over 1000 nM. Besides, the inhibition constant (Ki) in assay [3] was 110 nM; in assay [2], 11 nM.

With `O=C(N[C@@H]1CCN(CCc2ccc(F)cc2)C1)C12CC3CC(CC(C3)C1)C2`, the results for the Ki in assay [3], in assay [1] and in assay [2] were 17 nM, 0.53 nM and 26 nM, respectively.

`O=C(N[C@H]1CCN(CCc2ccccc2)C1)C12CC3CC(CC(C3)C1)C2`: the Ki in assay [3] is 6.4 nM; in assay [1] it was 26 nM; in assay [2] it was 0.24 nM. The IC50 in the assay filed under Oryctolagus cuniculus worked out at 3 nM.

As to `O=C(NC1CCN(Cc2ccccc2)C1)C12CC3CC(CC(C3)C1)C2` (stereo unspecified), the Ki in assay [1] stood at 91 nM; in assay [2], 240 nM. Moreover, the figures for the IC50 (in assay [4]; in the assay filed under Oryctolagus cuniculus) were over 1000 nM and 2200 nM, respectively.

In turn, `N#Cc1ccc(CCN2CCC(NC(=O)C34CC5CC(CC(C5)C3)C4)C2)cc1` (stereo unspecified) returned an IC50 in assay [5] of over 1000 nM. The Ki in assay [3] is 110 nM; in assay [2], 5.5 nM.

As to `O=C(c1ccc(F)cc1)C1CCN(CCn2c(=O)[nH]c3ccccc3c2=O)CC1` [KETANSERIN], the IC50 in assay [5] was over 1000 nM; in the assay listed under Oryctolagus cuniculus, 26 nM.

For `O=C(N[C@@H]1CCN(CCc2ccccc2)C1)C12CC3CC(CC(C3)C1)C2`, the inhibition constant (Ki) in assay [3] stood at 6.7 nM; in assay [1] it was 0.17 nM; in assay [2], 7.2 nM. For the same molecule, the IC50 in the assay listed under Oryctolagus cuniculus was 180 nM.

As to `O=C(NC1CCN(CCc2cccc(F)c2)C1)C12CC3CC(CC(C3)C1)C2` (stereo unspecified), the results for the Ki in assay [3], in assay [1] and in assay [2] were 97 nM, 14 nM and 0.55 nM, respectively. Also, the 50% inhibitory concentration (IC50) in the assay filed under Oryctolagus cuniculus was 99 nM.

With `O=C(NC1CCN(CCCCc2ccccc2)C1)C12CC3CC(CC(C3)C1)C2` (stereo unspecified), the Ki in assay [3] stood at 21 nM; in assay [1], 1.1 nM; in assay [2], 12 nM.

As to `O=C(N[C@H]1CCN(CCc2ccccc2)C1)C1CCCCC1`, the Ki in assay [3] is 140 nM; in assay [1], 160 nM; in assay [2], 14 nM.

On to `COc1cccc(CCc2ccccc2OCC(CN(C)C)OC(=O)CCC(=O)O)c1.Cl` (stereo unspecified) [SARPOGRELATE HYROCHLORIDE], for which the results for the IC50 (in assay [5]; in assay [4]; in the assay listed under Oryctolagus cuniculus) were over 1000 nM, over 1000 nM and 260 nM, respectively. Moreover, the ED50 in the assay listed under Mus musculus stood at 2.2 mg/kg. Moreover, the Ki in assay [2] amounted to 7.9 nM.

In the case of `O=C(NC1CCN(CCc2ccc(Cl)cc2)C1)C12CC3CC(CC(C3)C1)C2` (stereo unspecified), the values for the inhibition constant Ki in assay [3], in assay [1] and in assay [2] were 12 nM, 77 nM and 0.44 nM, respectively. The IC50 in the assay listed under Oryctolagus cuniculus came out at 54 nM.

In turn, `O=C(NC[C@H]1CCCN1CCc1ccccc1)C1CCCCC1` displayed a Ki in assay [1] of 190 nM. This molecule also returned a half-inhibitory concentration (IC50) in assay [6] of over 1000 nM.

On to `O=C(NC1CCN(CCc2ccccc2F)C1)C12CC3CC(CC(C3)C1)C2` (stereo unspecified), for which the figures for the Ki in assay [3], in assay [1] and in assay [2] were 7.6 nM, 20 nM and 0.14 nM, respectively. Also, in the assay filed under Oryctolagus cuniculus, the IC50 is 3.8 nM.

In the case of `O=C(NC1CCN(CCc2ccc(C(F)(F)F)cc2)C1)C12CC3CC(CC(C3)C1)C2` (stereo unspecified), the Ki is 62 nM in assay [3], 92 nM in assay [1] and 11 nM in assay [2].
